SF-1 act: activators of human nuclear receptor SF-1. AID 522. Q13285. CHO-K1 Gal4-SF-1 LBD luciferase reporter; % increase over DMSO SF-1-specific signal. 65,000 compounds, 1.9% hits. activation, % at 10 µM;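 active = activation above the mean activation of all tested compounds plus 3 SD, cut at about 50% in these data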
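Material: Transient Gal4-SF-1 LBD reporter, CHO-K1 | Input: 4,000 cells/well | Dosing: One dose, 10 µM compound, 1% DMSO | Incubation: 20 h compound treatment, 37 °C | Detection: SteadyLite luciferase luminescence | Evaluation: Percent activation relative to DMSO median and mock-transfected background | Benchmarks: DMSO-treated SF-1-transfected cells as negative, DMSO-treated mock-transfected cells lacking SF-1 as background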
mHtt clearance: compounds clearing mutant huntingtin protein; AID 853; HeLa Exon1htt(103Q)mCFP, aggregate imaging; zero = plate's median compound well; 47,000 compounds, 0.42% hits; inhibition, % at 1.5 µM;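 active = inhibition of aggregate fluorescence above about 70%, also judged a hit by eye on the cell image, limit read from the data, passing the limit was not always enough; inconclusive = no rule stated for this call; inactive = not judged a hit on image review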;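 note: cells exposed to compound for three days before fixation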
D1 mod: allosterically modulates the human D1 dopamine receptor; P21728; HEK293 D1, CRE-luciferase, dopamine EC30 potentiation; actives deviate in either direction; B-score at 10 µM; 58,000 compounds, 5.9% hits; AID 641;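 active = luminescence count or its row- and column-corrected plate score outside the 99.7% band of the plate's sample wells, on either side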
M1 ag: activates the M1 muscarinic receptor; CHO-M1 cells, Fluo-4 calcium fluorescence, agonist mode; active compounds read high; B-score at 10 µM; 64,000 compounds, 3% hits; AID 626;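 active = fluorescence rise, raw or as B-score row- and column-corrected plate score, outside the 99.7% band of its plate's samples, either direction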
M1 antag: antagonists of rat M1 muscarinic receptor; P08482; CHO-M1 cells, Fluo-4 calcium, ACh EC80 antagonist mode; active compounds read low; B-score at 10 µM; 64,000 compounds, 3.4% hits;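 active = calcium fluorescence response, raw or row-and-column corrected B-score, differing from the plate sample mean either way at a set confidence level, mostly lower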
RORa activator: activates the human nuclear receptor RORA. P35398. CHO-K1 Gal4-RORA LBD luciferase reporter, luminescence; percent increase over mock-subtracted basal signal. activation, % at 10 µM. 65,000 compounds, 1.5% hits. AID 560;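 active = activation above the mean of all tested compounds plus 3 SD, cut at about 49% in these data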;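 note: 0% = DMSO-treated RORA cells and 100% = added signal equal to DMSO minus mock-transfected cells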
Target sequence (P35398 whole entry, looked up, the tested form may be a part): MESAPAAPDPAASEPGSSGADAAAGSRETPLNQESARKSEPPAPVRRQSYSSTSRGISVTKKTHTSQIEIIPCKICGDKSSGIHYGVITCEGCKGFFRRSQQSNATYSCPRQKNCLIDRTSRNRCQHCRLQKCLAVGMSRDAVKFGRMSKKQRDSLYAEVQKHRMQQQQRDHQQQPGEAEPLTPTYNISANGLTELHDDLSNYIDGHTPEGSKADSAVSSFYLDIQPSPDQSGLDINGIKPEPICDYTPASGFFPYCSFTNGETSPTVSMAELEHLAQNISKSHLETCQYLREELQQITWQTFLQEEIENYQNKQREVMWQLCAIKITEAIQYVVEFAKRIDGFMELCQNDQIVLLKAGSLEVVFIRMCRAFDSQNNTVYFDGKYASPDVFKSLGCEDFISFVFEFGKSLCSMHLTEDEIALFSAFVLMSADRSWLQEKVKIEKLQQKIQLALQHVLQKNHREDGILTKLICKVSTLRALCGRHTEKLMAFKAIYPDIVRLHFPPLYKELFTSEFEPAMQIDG
M1 antag conf: confirmation of rat M1 muscarinic receptor antagonists. shares compounds with M1 antag. calcium response (max-min fluorescence) at 10 µM. 1,700 compounds, 43% hits. CHO-M1 cells, Fluo-4 calcium, ACh EC80 antagonism; active compounds read low;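 active = calcium response below the same-plate mean of wells given acetylcholine alone at its 80%-effect dose, minus 3 SD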;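 note: raw fluorescence intensity difference in arbitrary instrument units and not normalized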
mGluR4 antag: acts on human mGluR4 in M1 antagonist selectivity test; shares compounds with M1 antag; CHO-mGluR4 calcium flux, Fluo-4 fluorescence, glutamate EC80; active compounds read low; fluorescence response (max-min) at 10 µM; 1,700 compounds, 0.9% hits; AID 678;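 active = fluorescence response below the plate's average for near-maximal glutamate wells, less 3 SD of those wells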;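 note: raw unnormalized fluorescence span taken in the window right after glutamate addition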
* marks the source's active call; other numbers are inactive results; ? = inconclusive; / = not tested or not shown. An excerpt weighted towards active compounds, which were near 11% of everything screened.

SMILES	SF-1 act	mHtt clearance	D1 mod	M1 ag	M1 antag	RORa activator	M1 antag conf	mGluR4 antag
CCCn1c(=N)c(C(=O)NCc2ccc3c(c2)OCO3)cc2c(=O)n3cccc(C)c3nc21	20	9	0.53	2.6	-10*	12	54*	240
COc1ccc(N2C(=O)CCC(C(=O)N3CCOCC3)C2c2ccc(F)cc2)cc1 (stereo unspecified)	19	-36	/	0.46	-3.1*	5	542	227
C(=N\n1cnnc1)/c1ccc(-c2ccccc2)cc1	6	/	1.7	0.45	-7.4*	-2	556	272
O=C(c1ccccc1)N1CC(COc2ccccc2)OC(c2cccnc2)O1 (stereo unspecified)	-14	7	-0.8	-1.2	-4.3*	5	677	246
O=C(NCc1ccco1)c1ccc(Br)s1	0	/	0.071	-0.39	0.091	14	/	/
CCC(CC)C(=O)c1c[nH]c(C(=O)NCC2CCCO2)c1 (stereo unspecified)	/	5	/	/	/	/	/	/
COCCCNc1nc2c(c(=O)[nH]c(=O)n2C)n1CC(O)COc1ccccc1C (stereo unspecified)	3	-184	0.19	-0.29	-3.6*	8	594	241
COc1ccc(NC(=O)CC2C(=O)N(c3cccc(OC)c3)C(=O)N2C2CCCCC2)cc1 (stereo unspecified)	-1	/	-0.38	-0.096	0.89	3	/	/
Cc1cc(C)c2c(n1)nn1c(N3CCN(c4ccccc4C)CC3)cc(C)nc21	-11	-25	-0.49	0.15	0.36	7	/	/
Cn1c(C(=O)NCCN2CCCCCC2)cc2c(=O)n(C)c3ccccc3c21	-10	-59	-0.26	1.7	-3.7*	3	430*	209
CC(=O)N1CCC2(CC1)C(C#N)=C(N)Oc1n[nH]c(CSc3ccc(C)cc3)c12	24	/	-0.13	-0.42	-2.4*	-1	676	127*
Oc1c(C(c2ccco2)N2CCN(C(c3ccccc3)c3ccccc3)CC2)sc2ncnn12 (stereo unspecified)	30	/	-0.012	-0.41	-3.4*	9	512*	267
CN(C)c1nc2ccc(OCCN3CCCCC3)cc2s1	12	54	-3.4*	-0.28	-3*	6	408*	216
S=C1N(c2ccccc2)C(c2cccc3ccccc23)N2CCCN12 (stereo unspecified)	/	21	/	/	/	/	/	/
CC(C)n1c(SCC(=O)Nc2ccccc2)nc2c1c(=O)n(C)c(=O)n2C	/	-37	/	/	/	/	/	/
CCN1CCN(CCC(=O)Nc2ccccc2OC)CC1	-2	25	-0.55	0.43	0.67	-12	/	/
CCCC1COC(Cn2cncn2)(c2ccc(C)cc2)O1 (stereo unspecified)	-3	/	2.5	1.2	-13*	-10	667	245
CCN(CC)S(=O)(=O)c1ccc(-n2cnnn2)c(C)c1	/	-2	/	/	/	/	/	/
COc1ccc(C(=O)N2CCN(C(=O)Cc3ccccc3)CC2)cc1OC	3	/	-0.0051	-0.56	-3.7*	-23	519	181
C=CCN(C1CCCCC1)S(=O)(=O)c1ccc2c(c1)oc(=O)n2C	5	-274	0.75	0.83	-4.9*	11	567	289
CCCCn1c(=O)n(CC(O)c2ccccc2)c(=O)c2c1ncn2C1CCCC1 (stereo unspecified)	5	13	0.22	-0.17	-3.8*	-7	450	199
Cc1c(NC(=O)c2cc(CC(C)C)on2)c(=O)n(-c2ccccc2)n1C	/	-2	/	/	/	/	/	/
O=C(c1ccco1)N1CCN(C(=O)c2cc3c(=O)oc4ccccc4c3s2)CC1	-9	/	0.89	/	/	-10	/	/
CCCN(CCC)CCCNC(=O)c1ccc2c(c1)N(CC)C(=O)c1ccccc1S2=O (stereo unspecified)	-7	35	-0.076	-0.4	-4.2*	-18	328*	202
O=C1NCCCc2nc(Oc3ccccc3)sc21	7	/	0.11	-0.51	-3.3*	-20	623	228
SMILES	SF-1 act	mHtt clearance	D1 mod	M1 ag	M1 antag	RORa activator	M1 antag conf	mGluR4 antag
CCN(CC(=O)NCCc1ccc(S(N)(=O)=O)cc1)Cc1nc2ccccc2c(=O)[nH]1	-10	/	/	0.03	-2*	-10	636	238
CC(NC(=O)CCSc1nc(-c2ccc3c(c2)OCO3)cc(C(F)(F)F)n1)c1ccccc1 (stereo unspecified)	/	-23	/	/	/	/	/	/
Cc1ccc(S(=O)(=O)/N=C(\CN2CCCCC2)N2CCOCC2)cc1	-20	-11	0.57	-0.043	-2.6*	-13	589	236
N#CCCn1ncn(-c2ccccc2)c1=S	4	/	1.2	0.23	0.51	12	/	/
C=CC(C)Sc1nc2c(c(=O)n(C)c(=O)n2C)n1Cc1ccccc1Cl (stereo unspecified)	0	/	2	0.52	-4.5*	6	594	265
Cc1ccc2[nH]c(=O)c(-c3nc4cc(C)ccn4c3NCc3ccco3)cc2c1	22	/	-2.5	0.097	-3.3*	31	412	217
O=C(CN1CCC(n2nnc3cc(F)ccc32)CC1)NC1CCCCC1	10	/	-0.55	-0.64	-3.7*	-11	604	243
CC(=O)OC(Cn1ccnc1)c1ccccc1 (stereo unspecified)	-9	/	0.75	0.27	0.49	-18	/	/
N#Cc1c(N)sc(=S)c2c1CCN(Cc1ccccc1)C2	10	/	-0.29	-0.63	-1.6	-3	/	/
Cc1nnc(SCCn2c(N3CCN(Cc4ccccc4)CC3)nc3c2c(=O)[nH]c(=O)n3C)s1	-7	3	1.3	-1.3	-4.1*	3	588	246
N#Cc1nc(-c2ccco2)oc1NCc1cccnc1	-2	17	2.3	-0.36	0.3	-6	/	/
CN(C)CCNc1c2c(c(C#N)c3nc4ccccc4n13)CCCC2	-4	21	0.54	0.2	-4.7*	-6	377*	245
CN1CCN(c2ncnc3c2[nH]c2ccc(F)cc23)CC1	-12	/	/	2.7	-6.2*	30	542	220
O=C(C(Cc1ccccc1)n1cccc1)N1CCN(Cc2ccccc2)CC1 (stereo unspecified)	10	/	-0.44	0.24	-16*	-6	18*	196
COC(=O)c1cc2sc(Cl)cc2n1CC(=O)NCCC(C)C	/	-61	/	/	/	/	/	/
Cn1cnnc1Sc1nc2ccccc2nc1NS(=O)(=O)c1ccccc1	4	/	-1	-0.043	-0.061	-13	/	/
O=C(c1ccccc1F)N1CCN(c2cccc(C(F)(F)F)c2)CC1	-5	/	-0.13	0.028	-2.9*	9	566	258
Cc1ccc(Cn2nnc3c(=O)[nH]c(C4CCN(C(=O)Cc5cccs5)CC4)nc32)cc1	8	-10	-0.022	-0.061	-0.76	-2	/	/
Cc1cnn(-c2ccc3nnc(-c4ccc(Br)cc4)n3n2)c1	-3	/	0.79	-0.029	0.97	-3	/	/
N#Cc1c(C(F)(F)F)cc(C2CC2)[nH]c1=O	-1	/	0.32	-0.42	0.33	9	/	/
CCOC(=O)N1CCN(C(=O)CN(c2cccc(C(F)(F)F)c2)S(C)(=O)=O)CC1	-6	-1	1.6	-0.35	-0.57	3	/	/
Cc1cc(C)n2ncc(C(=O)Nc3ccc4c(c3)OCO4)c2n1	4	37	-0.076	-0.65	0.27	5	/	/
